Assay results taken from ChEMBL document CHEMBL1134364, “Antipsoriatic anthrones with modulated redox properties. 5. Potent inhibition of human keratinocyte growth, induction of keratinocyte differentiation, and reduced membrane damage by novel 10-arylacetyl-1,8-dihydroxy-9(10H)-anthracenones” (J Med Chem, 2001).

Assay: Partition coefficient (logP)
Format: physicochemical
Details: octanol/water

logP | SMILES
4.6 | O=C1c2c(O)cccc2C(C(=O)Cc2ccc(Br)cc2)c2cccc(O)c21
4.59 | CC(C)Oc1ccc(CC(=O)C2c3cccc(O)c3C(=O)c3c(O)cccc32)cc1
4.42 | CSc1ccc(CC(=O)C2c3cccc(O)c3C(=O)c3c(O)cccc32)cc1
4.8 | O=C1c2c(O)cccc2C(C(=O)Cc2ccc(I)cc2)c2cccc(O)c21
3.41 | COc1ccc(CC(=O)C2c3cccc(O)c3C(=O)c3c(O)cccc32)cc1O
4.42 | CN(C)c1ccc(CC(=O)C2c3cccc(O)c3C(=O)c3c(O)cccc32)cc1
4.91 | COc1ccc(COc2ccc(CC(=O)C3c4cccc(O)c4C(=O)c4c(O)cccc43)cc2)cc1
5.19 | COc1cccc(COc2ccc(CC(=O)C3c4cccc(O)c4C(=O)c4c(O)cccc43)cc2)c1

Second part, the compound before the results:

SMILES | logP
O=C1c2c(O)cccc2C(C(=O)Cc2ccccc2Nc2c(Cl)cccc2Cl)c2cccc(O)c21 | 3.91
CC(C(=O)C1c2cccc(O)c2C(=O)c2c(O)cccc21)c1ccccc1 (centres undefined) | 4.43
O=C1c2c(O)cccc2C(C(=O)Cc2ccc(Cl)c(Cl)c2)c2cccc(O)c21 | 4.74
O=C(O)Cc1ccc(CC(=O)C2c3cccc(O)c3C(=O)c3c(O)cccc32)cc1 | 2.84

Assay: Concentration required to inhibit 50% growth of HaCaT cells
Format: functional, cell-based
Details: Homo sapiens
In short: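 HaCaT keratinocytes treated for 48 h. Proliferation read by counting dispersed cells under phase-contrast microscope. Growth inhibition tested for significance against control, N = 3, P < 0.01.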

SMILES | IC50
O=C1c2c(O)cccc2C(C(=O)Cc2ccc([N+](=O)[O-])cc2)c2cccc(O)c21 | 4.7 µM
O=C1c2c(O)cccc2C(C(=O)Cc2ccc(O)cc2)c2cccc(O)c21 | 1.7 µM
O=C1c2c(O)cccc2Cc2cccc(O)c21 [ANTHRALIN] | 0.7 µM
O=C1c2c(O)cccc2C(C(=O)Cc2ccc(Br)cc2)c2cccc(O)c21 | 2.9 µM
CC(C)Oc1ccc(CC(=O)C2c3cccc(O)c3C(=O)c3c(O)cccc32)cc1 | 1.8 µM
CSc1ccc(CC(=O)C2c3cccc(O)c3C(=O)c3c(O)cccc32)cc1 | 1.6 µM
COc1ccc(CC(=O)C2c3cccc(O)c3C(=O)c3c(O)cccc32)cc1 | 1.1 µM
O=C1c2c(O)cccc2C(C(=O)Cc2ccc(I)cc2)c2cccc(O)c21 | 3.1 µM
O=C1c2c(O)cccc2C(C(=O)Cc2ccccc2Nc2c(Cl)cccc2Cl)c2cccc(O)c21 | 1.3 µM
CC(C(=O)C1c2cccc(O)c2C(=O)c2c(O)cccc21)c1ccccc1 (centres undefined) | 1 µM
COc1ccc(CC(=O)C2c3cccc(O)c3C(=O)c3c(O)cccc32)cc1O | 1.9 µM
O=C1c2c(O)cccc2C(C(=O)Cc2ccc(Cl)c(Cl)c2)c2cccc(O)c21 | 1.2 µM
CN(C)c1ccc(CC(=O)C2c3cccc(O)c3C(=O)c3c(O)cccc32)cc1 | 1.3 µM
CC(C)(C)c1cc(CC(=O)C2c3cccc(O)c3C(=O)c3c(O)cccc32)cc(C(C)(C)C)c1O | 3 µM
O=C1c2c(O)cccc2C(C(=O)Cc2ccc(OCc3ccccc3)cc2)c2cccc(O)c21 | 2.4 µM
COc1ccc(COc2ccc(CC(=O)C3c4cccc(O)c4C(=O)c4c(O)cccc43)cc2)cc1 | 3.2 µM
COc1cccc(COc2ccc(CC(=O)C3c4cccc(O)c4C(=O)c4c(O)cccc43)cc2)c1 | 1 µM
O=C(O)Cc1ccc(CC(=O)C2c3cccc(O)c3C(=O)c3c(O)cccc32)cc1 | 1.7 µM

Assay: Induction of Keratinocyte Differentiation in cross-linked envelope assay at 1 uM expressed as difference of the amount of cross-linked protein as a measure of HaCaT keratinocyte differentiation
Format: functional, Homo sapiens
Details: not given
In short: (§1)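 HaCaT cultures were 144 h post-confluent; medium replaced, compound added from DMSO stocks diluted in DMEM (final DMSO 0.2%), controls DMSO or medium alone, 48 h. Cells were detached with trypsin/EDTA, lysed in SDS/β-ME, dot-blotted, TCA-heated, Coomassie-stained and scanned. Value is cross-linked protein minus vehicle, per mg protein (Bradford), mean ± SEM of 3 experiments.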

SMILES | Activity
O=C1c2c(O)cccc2C(Cc2ccccc2)c2cccc(O)c21 | -1 ug (mg of protein)-1
O=C1c2c(O)cccc2C(C(=O)Cc2ccc(O)cc2)c2cccc(O)c21 | 2.5 ug (mg of protein)-1
O=C1c2c(O)cccc2Cc2cccc(O)c21 [ANTHRALIN] | 3.7 ug (mg of protein)-1
COc1ccc(CC(=O)C2c3cccc(O)c3C(=O)c3c(O)cccc32)cc1 | 2.3 ug (mg of protein)-1
O=C1c2cccc(O)c2C(=O)c2c(O)cccc21 [DANTHRON] | 0.6 ug (mg of protein)-1
O=C1c2ccccc2Cc2ccccc21 [ANTHRONE] | 0.5 ug (mg of protein)-1

Assay: Induction of Keratinocyte Differentiation in cross-linked envelope assay at 10 uM expressed as difference of the amount of cross-linked protein as a measure of HaCaT keratinocyte differentiation
Format: functional, Homo sapiens
Details: not given
In short: as §1

SMILES | Activity
O=C1c2c(O)cccc2C(Cc2ccccc2)c2cccc(O)c21 | 0.9 ug (mg of protein)-1
O=C1c2c(O)cccc2C(C(=O)Cc2ccc(O)cc2)c2cccc(O)c21 | 6.2 ug (mg of protein)-1
O=C1c2c(O)cccc2Cc2cccc(O)c21 [ANTHRALIN] | 5.8 ug (mg of protein)-1
COc1ccc(CC(=O)C2c3cccc(O)c3C(=O)c3c(O)cccc32)cc1 | 5.8 ug (mg of protein)-1
O=C1c2cccc(O)c2C(=O)c2c(O)cccc21 [DANTHRON] | 0 ug (mg of protein)-1
O=C1c2ccccc2Cc2ccccc21 [ANTHRONE] | 0.8 ug (mg of protein)-1

Assay: Induction of Keratinocyte Differentiation in cross-linked envelope assay at 5 uM expressed as difference of the amount of cross-linked protein as a measure of HaCaT keratinocyte differentiation
Format: functional, Homo sapiens
Details: not given
In short: as §1

SMILES | Activity
O=C1c2c(O)cccc2C(Cc2ccccc2)c2cccc(O)c21 | -0.8 ug (mg of protein)-1
O=C1c2c(O)cccc2C(C(=O)Cc2ccc(O)cc2)c2cccc(O)c21 | 5.1 ug (mg of protein)-1
O=C1c2c(O)cccc2Cc2cccc(O)c21 [ANTHRALIN] | 4.9 ug (mg of protein)-1
COc1ccc(CC(=O)C2c3cccc(O)c3C(=O)c3c(O)cccc32)cc1 | 5.3 ug (mg of protein)-1
O=C1c2cccc(O)c2C(=O)c2c(O)cccc21 [DANTHRON] | -0.1 ug (mg of protein)-1
O=C1c2ccccc2Cc2ccccc21 [ANTHRONE] | 0.3 ug (mg of protein)-1

Assay: Cytotoxic activity of LDH(mu) release in HaCaT cells was measured after treatment of 2 uM
Format: functional, Homo sapiens
Details: not given
In short: (§2)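 HaCaT cells treated with 2 µM compound. Membrane damage read as lactate dehydrogenase activity (mU) released into the culture medium. N = 3, SD < 10%.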

SMILES | LDH
O=C1c2c(O)cccc2Cc2cccc(O)c21 [ANTHRALIN] | 294 MU

Assay: Cytotoxic activity of LDH(mu) release in HaCaT cells was measured after treatment with 2 uM of the compound
Format: functional, Homo sapiens
Details: not given
In short: as §2

SMILES | LDH
O=C1c2c(O)cccc2C(C(=O)Cc2ccc([N+](=O)[O-])cc2)c2cccc(O)c21 | 179 MU
O=C1c2c(O)cccc2C(C(=O)Cc2ccc(O)cc2)c2cccc(O)c21 | 173 MU
COc1ccc(CC(=O)C2c3cccc(O)c3C(=O)c3c(O)cccc32)cc1 | 143 MU
O=C1c2c(O)cccc2C(C(=O)Cc2ccccc2Nc2c(Cl)cccc2Cl)c2cccc(O)c21 | 247 MU
CC(C)(C)c1cc(CC(=O)C2c3cccc(O)c3C(=O)c3c(O)cccc32)cc(C(C)(C)C)c1O | 199 MU
O=C1c2c(O)cccc2C(C(=O)Cc2ccc(OCc3ccccc3)cc2)c2cccc(O)c21 | 202 MU
COc1cccc(COc2ccc(CC(=O)C3c4cccc(O)c4C(=O)c4c(O)cccc43)cc2)c1 | 159 MU

Assay: Inhibition of LTB4 biosynthesis in bovine polymorphonuclear leukocytes using nordihydroguaiaretic acid
Format: functional, cell-based, Bos taurus
Details: not given

IC50 | SMILES
0.7 µM | O=C1c2c(O)cccc2C(C(=O)Cc2ccc(Br)cc2)c2cccc(O)c21
15 µM | CC(C)Oc1ccc(CC(=O)C2c3cccc(O)c3C(=O)c3c(O)cccc32)cc1
6 µM | CSc1ccc(CC(=O)C2c3cccc(O)c3C(=O)c3c(O)cccc32)cc1
1.5 µM | O=C1c2c(O)cccc2C(C(=O)Cc2ccc(I)cc2)c2cccc(O)c21
8 µM | COc1ccc(CC(=O)C2c3cccc(O)c3C(=O)c3c(O)cccc32)cc1O
6 µM | CN(C)c1ccc(CC(=O)C2c3cccc(O)c3C(=O)c3c(O)cccc32)cc1
0.6 µM | O=C1c2c(O)cccc2C(C(=O)Cc2ccc(OCc3ccccc3)cc2)c2cccc(O)c21
1.5 µM | COc1ccc(COc2ccc(CC(=O)C3c4cccc(O)c4C(=O)c4c(O)cccc43)cc2)cc1
1 µM | COc1cccc(COc2ccc(CC(=O)C3c4cccc(O)c4C(=O)c4c(O)cccc43)cc2)c1

More lines, now with the values behind:

SMILES | IC50
COc1ccc(CC(=O)C2c3cccc(O)c3C(=O)c3c(O)cccc32)cc1 | 0.5 µM
O=C1c2c(O)cccc2C(C(=O)Cc2ccccc2Nc2c(Cl)cccc2Cl)c2cccc(O)c21 | 3 µM
CC(C(=O)C1c2cccc(O)c2C(=O)c2c(O)cccc21)c1ccccc1 (centres undefined) | 18 µM
O=C1c2c(O)cccc2C(C(=O)Cc2ccc(Cl)c(Cl)c2)c2cccc(O)c21 | 9 µM
O=C(O)Cc1ccc(CC(=O)C2c3cccc(O)c3C(=O)c3c(O)cccc32)cc1 | 3 µM

Assay: Deoxyribose degradation activity was measured as hydroxyl radical formation
Details: not given

Activity | SMILES
< 0.3 | O=C1c2c(O)cccc2C(C(=O)Cc2ccc(Br)cc2)c2cccc(O)c21
< 0.3 | CC(C)Oc1ccc(CC(=O)C2c3cccc(O)c3C(=O)c3c(O)cccc32)cc1
< 0.3 | O=C1c2c(O)cccc2C(C(=O)Cc2ccc(I)cc2)c2cccc(O)c21
< 0.3 | O=C1c2c(O)cccc2C(C(=O)Cc2ccc(OCc3ccccc3)cc2)c2cccc(O)c21
< 0.3 | COc1ccc(COc2ccc(CC(=O)C3c4cccc(O)c4C(=O)c4c(O)cccc43)cc2)cc1
< 0.3 | COc1cccc(COc2ccc(CC(=O)C3c4cccc(O)c4C(=O)c4c(O)cccc43)cc2)c1

Second part, the compound before the results:

SMILES | Activity
O=C1c2c(O)cccc2C(C(=O)Cc2ccccc2Nc2c(Cl)cccc2Cl)c2cccc(O)c21 | 0.45
CC(C(=O)C1c2cccc(O)c2C(=O)c2c(O)cccc21)c1ccccc1 (centres undefined) | < 0.3
O=C(O)Cc1ccc(CC(=O)C2c3cccc(O)c3C(=O)c3c(O)cccc32)cc1 | 0.93
